Data as given in ChEMBL document CHEMBL3992522, “Antileishmanial Activity of Pyrazolopyridine Derivatives and Their Potential as an Adjunct Therapy with Miltefosine” (J Med Chem, 2017).

Key:
Mus musculus [1] = experiment: Increase in IFN-gamma level in Balb/c mouse splenocytes infected with Leishmania donovani amastigote forms at 25 mg/kg, ip co-treated with 5 mg/kg, po miltefosine administered for 5 consecutive days measured on day 7 post last treatment by sandwich ELISA relative to control; assay type: functional
In short: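 Splenocytes (2×10^6) from treated infected BALB/c mice taken on day 4 or 7 post-treatment. Cultured in phenol-red-free RPMI 1640 with 5 μg/mL soluble L. donovani antigen for 72 h at 37 °C, 5% CO2. Supernatant cytokines measured by sandwich ELISA against a standard curve. Mean ± SD, n = 5 mice per group, three independent experiments.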

Mus musculus [2] = experiment: Increase in iNOS mRNA expression level in Balb/c mouse splenocytes infected with Leishmania donovani amastigote forms at 25 mg/kg, ip for 5 consecutive days measured on day 7 post last treatment by RT-PCR assay relative to control; assay type: functional
In short: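 Infected BALB/c mice dosed for 5 consecutive days (test compound i.p. in 8% DMSO, miltefosine oral), n = 5 per group; splenocytes taken day 4 and day 7 post-treatment. Total RNA extracted and iNOS mRNA quantified by real-time PCR, normalized to mouse β-actin, expressed as fold change over uninfected controls.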

COc1ccc(C2C3=C(CCC3=O)Nc3c2c(-c2c[nH]c4ccccc24)nn3-c2ccc(Cl)c(Cl)c2)cc1OC (configuration not stated)
fold change (FC) (Mus musculus [1]): 8.5 | fold change (FC) (Mus musculus [2]): 3.3
